# In the library only some 5% were active in any assay of this set; here they are far more common.
# XBP1 UPR activ = activators of adaptive arm of unfolded protein response (XBP1). activation, % at 20 µM. CHO-XBP1 luciferase reporter, IRE1-XBP1 UPR activation, luminescence; percent of tunicamycin response, DMSO as zero. AID 463104. 330,000 compounds, 0.33% hits;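 active means versus positive control, 20 µM dose yields 30% or more activation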;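 further: 100% = tunicamycin at 10 µg/mL and 0% = DMSO only wells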
#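 Signal: luciferase luminescence; Assay system: CHO-XBP1 luciferase reporter cells; Amount: one thousand reporter cells per well; Dosing: 20 µM single concentration, DMSO 1%; Benchmarks: high control tunicamycin 10 µg/mL final, low control DMSO vehicle only; Schedule: 6 h compound exposure at 37 °C, 5% CO2; Evaluation: percent activation relative to tunicamycin reference.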
# T cruzi inh = T. cruzi replication inhibition. 300,000 compounds, 1.4% hits. inhibition, % (concentration not given with the values). AID 1885. T. cruzi beta-gal in NIH3T3, luminescence, 90 h;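 active means mean inhibition across valid replicates above about 55%, limit read from the data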;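 further: signal also drops with host cell toxicity which is not excluded here; 0% = plate median of DMSO wells and 100% = zero luminescence signal; higher percent means less beta-gal luminescence so fewer parasites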
#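 Assay system: NIH/3T3 fibroblasts plus reporter T. cruzi. Amount: NIH/3T3 cells, 5,000 per well. Buffer or medium: DMEM, 2% fetal bovine serum. Doses: compound pinned at 50 nL/well, DMSO. Schedule: ≥90 h infection period, 3 h prior cell attachment. Signal: luminescent β-galactosidase signal after 60 min lysis. Read-out: parasite load inhibition, %.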
# Beta apoptosis = beta cell apoptosis inhibition. 300,000 compounds, 0.8% hits. AID 435005. INS-1E cytokine-induced death, ATP luminescence, 48 h; percent of positive-control rescue, neutral wells zero. protection from apoptosis, % (test concentration not listed);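 active means Every replicate reaches about 75%, or at least half do and their mean reaches it too, limit read from the data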;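 further: 0% = cytokine-treated negative control wells and 100% = positive control rescue; higher means more ATP so stronger rescue from cytokine killing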
# CSC inhib = blocks cancer stem cells; AID 2717; 300,000 compounds, 1.1% hits; cancer stem cell-like cells viability, luminescence; inhibition, % at 7.5 µM; in the data active means inhibition above about 75%; tested in HMLE shEcad cells
# Mdm2 MdmX PPI = disrupts the human Mdm2-MdmX interaction | O15151+Q00987 | SaOS-2 split-luciferase Mdm2/MdmX complementation, luminescence | inhibition, % at 8 µM | 330,000 compounds, 3% hits | AID 485346;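 active means inhibition of at least 50% at 8 µM in the primary screen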
# Target sequence (O15151 whole entry, looked up): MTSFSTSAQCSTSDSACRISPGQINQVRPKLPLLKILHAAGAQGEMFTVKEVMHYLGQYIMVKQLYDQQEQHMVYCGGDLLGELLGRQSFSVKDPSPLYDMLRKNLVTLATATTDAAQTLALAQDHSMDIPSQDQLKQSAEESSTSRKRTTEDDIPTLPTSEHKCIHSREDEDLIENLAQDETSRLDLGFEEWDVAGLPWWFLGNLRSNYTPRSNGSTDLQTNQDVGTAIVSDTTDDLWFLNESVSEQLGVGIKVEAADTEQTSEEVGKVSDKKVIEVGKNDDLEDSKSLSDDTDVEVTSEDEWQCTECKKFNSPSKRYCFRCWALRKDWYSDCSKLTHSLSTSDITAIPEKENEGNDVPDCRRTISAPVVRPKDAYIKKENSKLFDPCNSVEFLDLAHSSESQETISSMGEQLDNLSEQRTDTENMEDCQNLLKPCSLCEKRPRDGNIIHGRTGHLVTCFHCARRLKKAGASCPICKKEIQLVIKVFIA
# Target sequence (Q00987 whole entry, looked up): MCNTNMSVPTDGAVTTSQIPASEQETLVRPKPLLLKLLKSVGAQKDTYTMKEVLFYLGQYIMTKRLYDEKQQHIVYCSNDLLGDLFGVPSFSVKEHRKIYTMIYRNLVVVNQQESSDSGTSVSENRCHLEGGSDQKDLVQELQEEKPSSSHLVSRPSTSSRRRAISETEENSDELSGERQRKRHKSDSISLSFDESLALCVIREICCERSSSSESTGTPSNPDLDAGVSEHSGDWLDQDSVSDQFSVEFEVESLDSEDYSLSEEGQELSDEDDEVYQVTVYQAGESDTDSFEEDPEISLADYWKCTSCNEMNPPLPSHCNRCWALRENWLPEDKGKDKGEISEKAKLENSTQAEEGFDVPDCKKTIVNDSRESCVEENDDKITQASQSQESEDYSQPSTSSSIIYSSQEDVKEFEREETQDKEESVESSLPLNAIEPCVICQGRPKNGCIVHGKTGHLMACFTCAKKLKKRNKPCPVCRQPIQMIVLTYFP
# CHOP UPR activ = activators of apoptotic arm of unfolded protein response (CHOP); CHO-CHOP luciferase reporter, UPR activation, luminescence; percent of tunicamycin response over DMSO baseline; activation, % at 10 µM; 330,000 compounds, 0.34% hits; AID 449763;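 active means at 10 µM dose, activation of 40% or more, normalized to positive control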;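 further: 100% = tunicamycin at 10 µg/mL and 0% = DMSO alone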
#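 Evaluation: % reporter activation, DMSO baseline versus tunicamycin full activation; System: CHO-CHOP luciferase reporter cell line; Input: 500 cells/well; Incubation: 6 h compound treatment, 37 °C; Measured by: Steady-Glo luciferase luminescence; Dosing: one dose, 10 µM in 0.5% DMSO; Buffer or medium: F12 medium, 10% FBS; Benchmarks: positive tunicamycin 10 µg/mL, negative DMSO alone.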
# Mdm2 MdmX conf = human Mdm2/MdmX binding inhibition, confirmed. shares compounds with Mdm2 MdmX PPI. luminescent assay. inhibition, % at 8 µM. 10,000 compounds, 55% hits. AID 489028; in the data active means inhibition above about 40%
# Full FLuc ctr = inhibits full-length luciferase, flagging false Mdm2/MdmX hits | shares compounds with Mdm2 MdmX PPI | SaOS-2 full-length luciferase counterscreen, luminescence | inhibition, % at 8 µM | 6,200 compounds, 77% hits;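 active means mean inhibition at 8 µM reaching about 37%, which flags the compound as non-specific, limit read from the data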;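 further: p53-null SaOS-2 cells with luciferase driven by a doxycycline-inducible promoter; compound on cells about two nights before reading with doxycycline added after day one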
# * marks the source's active call; other numbers are inactive results; ? = inconclusive; · = no result shown.
SMILES,XBP1 UPR activ,T cruzi inh,Beta apoptosis,CSC inhib,Mdm2 MdmX PPI,CHOP UPR activ,Mdm2 MdmX conf,others
O=C(NCc1ccccn1)c1ccc2nc(C3CCCCC3)oc2c1,-1,6,0,8,16,3,·,
COc1ccc(CC(=O)Nc2ccc(S(=O)(=O)N3CCC(C)CC3)cc2)c(OC)c1,-3,·,-5,-4,-6,0,·,
CC(C)c1nnc(NC(=O)CCc2ccccc2)s1,2,-11,2,4,-4,1,·,
COCCn1c(C)cc(C(=O)CSc2nnnn2C2CCCC2)c1C,-9,·,0,-14,72*,-9,80*,Full FLuc ctr=79*
Clc1cc2cccnc2c2ncccc12,0,·,87*,121*,77*,-3,81*,Full FLuc ctr=32
Cc1ccc(-c2cc(C(F)F)n3ncc(C(=O)Nc4c(C)nn(Cc5ccccc5Cl)c4C)c3n2)cc1,29,4,20,-10,78*,16,28,
Cc1nc(SCC(=O)N2CCOCC2)c2c(C)c(C)sc2n1,1,-12,-5,-12,17,0,·,
CCc1ccc2nc(SCC(=O)Nc3ccccc3N3CCOCC3)c(C#N)cc2c1,2,16,15,?,67*,0,60*,Full FLuc ctr=46*
CC(C)C[C@H](NC(=O)c1[nH]cnc1C(=O)N[C@@H](Cc1ccccc1)C(=O)OC(C)(C)C)C(=O)OC(C)(C)C,13,30,26,0,80*,3,22,
CCN1C(=O)c2cccc3c(NC(=O)c4ccc5c(c4)OCCO5)ccc1c23,7,3,-19,-14,51*,1,4,
CCn1c(SCC(=O)NCCc2ccccc2)nc2c([nH]c3ccccc32)c1=O,-3,17,14,19,59*,0,32,
Cc1cc(NC(=O)c2ccc(F)cc2)n(-c2ccccn2)n1,6,7,8,·,-11,-1,·,
C=CCn1c(O)c(N=NC(=S)Nc2cccc(C)c2)c2ccccc21,0,59*,60,44,61*,15,55*,Full FLuc ctr=33
CC(C)C(=O)Nc1ccc(C(=O)N/N=C/c2cc(Br)cc(Br)c2O)cc1,6,11,79*,84*,66*,-2,22,
Cc1cc(NC(=O)Cc2ccccc2)nc2c1c(=O)oc1ccccc12,26,-2,9,44,74*,21,32,
COc1ccc(-c2cc(C3CCN(c4cc(Cl)nc(N)n4)CC3)[nH]n2)cc1,2,23,13,7,18,5,·,
CN(C)CCCn1c(=O)n(C2CCCCC2)c(=O)c2c3c(sc21)CCCCC3,-1,41,22,16,90*,2,72*,Full FLuc ctr=66*
CCC1C(=NO)C(CC)C(c2ccccc2)NC1c1ccccc1 (stereo not drawn),7,48,25,64,52*,1,37,
Cc1ccc2[nH]c(-c3cccc(F)c3)cc(=O)c2c1,11,-1,11,58,58*,4,71*,Full FLuc ctr=95*
CC(C)(C)OC(=O)n1cc(C(=O)c2ccccc2O)cn1,-2,-8,·,-6,18,1,·,
CC(C)(C)NC(=O)Cn1nnc(-c2ccccc2NC(=O)c2cnccn2)n1,2,-6,-6,·,9,2,·,
